Data reported in ChEMBL document CHEMBL1125740, “Heterocyclic quinones. 17. A new in vivo active antineoplastic drug: 6,7-bis(1-aziridinyl)-4-[[3-(N,N-dimethylamino)propyl]amino]-5,8- quinazolinedione” (J Med Chem, 1991).
“And” between values parts separate entries of the source, which are not always exact repeats. Identical values can stand only once.

How the values were obtained:
P388 [1] = assay: Compound was evaluated in vivo for antitumor activity after intraperitoneal administration against P388/L-PAM(14) for % increase in life span at an optimal dose of 0.2 mg/kg/injection at 1,2,3,4 day schedule.; type: functional; settings: Mus musculus, P388, ip
P388 [2] = assay: Compound was evaluated in vivo for antitumor activity after intraperitoneal administration against P388 (1313) for change in body weight at an optimal dose of 0.25 mg/kg/injection; type: functional, Mus musculus
[3] = Compound was evaluated in vivo for antitumor activity against Glasgow osteogenic sarcoma after injecting the compound intravenously for change in body weight.; type: functional, Mus musculus
Outline: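 Glasgow osteogenic sarcoma in C57Bl/6-derived hosts: 30-60 mg fragments implanted sc by trocar on day 0. Drug given iv on days 3, 6 and 9, 7 mice per group. Tumors measured by caliper. Median tumor burden recorded on day 10. Body weight change per mouse recorded at nadir. Toxicity-related deaths counted.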

P388 [4] = assay: Compound was evaluated in vivo for antitumor activity after intraperitoneal administration against P388 (1313) for change in body weight at an optimal dose of 1 mg/kg/injection; type: functional, Mus musculus
P388 [5] = assay: Compound was evaluated in vivo for antitumor activity after intraperitoneal administration against P388 (1313) for mortality range at an optimal dose of 0.25 mg/kg/injection; type: functional, Mus musculus
P388 [6] = assay: Compound was evaluated in vivo for antitumor activity after intraperitoneal administration against P388 (1313) for change in body weight at an optimal dose of 0.5 mg/kg/injection; type: functional, Mus musculus
L1210 [7] = assay: Compound was evaluated in vivo for antitumor activity after intraperitoneal administration against L1210(935)for % increase in life span at an optimal dose of 0.5 mg/kg/injection at 1 day schedule.; type: functional; settings: Mus musculus, L1210, ip, 24 h
Outline: (§1)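 L1210 leukemia, maintained in DBA/2 mice, was given ip as 10⁵ cells on day 0 to F1 hybrid or strain-of-origin mice over 18 g, in groups of 8. Dosing was ip from day 1, and mortality was checked daily. Median day of death counts dying mice only. %ILS = 100×(treated − control median day of death)/control median. Tumor-free survivors were counted on day 60. Weight change is g/mouse at nadir.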

[8] = Compound was evaluated in vivo for antitumor activity against Lewis Lung cercinoma after injecting the compound intravenously for optimal dose; type: functional, Mus musculus
Outline: (§2)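 Lewis lung carcinoma: 10^6 cells implanted im into C57Bl/6-derived hosts. Drug given iv on days 5, 9 and 13, 10 mice per group. Median tumor burden and weight nadir recorded. Survivors were killed on day 19, and their lungs were fixed in Fekete solution so that macroscopic metastases could be counted.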

P388 [9] = assay: Compound was evaluated in vivo for antitumor activity after intraperitoneal administration against P388 (1313) for % increase in life span at an optimal dose of 1 mg/kg/injection; type: functional; settings: Mus musculus, P388, ip
L1210 [10] = assay: Compound was evaluated in vivo for antitumor activity after intraperitoneal administration against L1210(935) for tumor free survivors at an optimal dose of 0.5 mg/kg/injection at 1 day schedule.; type: functional, Mus musculus; outline: as §1
L1210 [11] = assay: Compound was evaluated in vivo for antitumor activity after intraperitoneal administration against L1210(935) for tumor free survivors at an optimal dose of 1 mg/kg/injection at 1 day schedule.; type: functional, Mus musculus; outline: as §1
B16 [12] = assay: Compound was evaluated in vivo for antitumor activity against B16 melanoma 2 after injecting the compound intravenously for percent T/C; type: functional, Mus musculus
[13] = Compound was evaluated in vivo for antitumor activity against mammary adenocarcinoma 16/C after injecting the compound intravenously for total dose.; type: functional, Mus musculus
Outline: (§3)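 30-60 mg tumor fragments implanted sc by trocar on day 0 into C57Bl/6-derived hosts (B16) or C3H/He-derived hosts (16/C). Drug given iv on days 6, 9 and 13 (B16) or 6, 9 and 12 (16/C), 10 mice per group. Tumors measured by caliper. T/C % taken from median tumor burden of treated vs control groups on day 15 (B16) or day 14 (16/C). Body weight change per mouse recorded at nadir.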

P388 [14] = assay: Compound was evaluated in vivo for antitumor activity after intraperitoneal administration against P388 (1303) for total dose at an optimal dose of 0.75 mg/kg/injection; type: functional, Mus musculus
L1210 [15] = assay: Compound was evaluated in vivo for antitumor activity after intraperitoneal administration against L1210(935)for % increase in life span at an optimal dose of 0.125 mg/kg/injection at 1,4,7,11day schedule.; type: functional; settings: Mus musculus, L1210, ip; outline: as §1
P388 [16] = assay: Compound was evaluated in vivo for antitumor activity after intraperitoneal administration against P388/L-PAM(14) for total dose at an optimal dose of 0.5 mg/kg/injection at one day schedule.; type: functional, Mus musculus
[17] = Compound was evaluated in vivo for antitumor activity against mammary adenocarcinoma 16/C after injecting the compound intravenously for median tumor burden; type: functional, Mus musculus; outline: as §3
L1210 [18] = assay: Compound was evaluated in vivo for antitumor activity after intraperitoneal administration against L1210(935) for tumor free survivors at an optimal dose of 0.5 mg/kg/injection at 1,4,7,11 day schedule.; type: functional, Mus musculus; outline: as §1
[19] = Compound was evaluated in vivo for antitumor activity against Lewis Lung cercinoma after injecting the compound intravenously for total dose.; type: functional, Mus musculus; outline: as §2
P388 [20] = assay: Compound was evaluated in vivo for antitumor activity after intraperitoneal administration against P388 (1313) for total dose at an optimal dose of 0.5 mg/kg/injection; type: functional, Mus musculus
[21] = Compound was evaluated in vivo for antitumor activity against mammary adenocarcinoma 16/C after injecting the compound intravenously for median; type: functional, Mus musculus
P388 [22] = assay: Compound was evaluated in vivo for antitumor activity after intraperitoneal administration against P388/L-PAM(14) for total dose at an optimal dose of 0.25 mg/kg/injection at 1,4,7,11 day schedule.; type: functional, Mus musculus
P388 [23] = assay: Compound was evaluated in vivo for antitumor activity after intraperitoneal administration against P388/L-PAM(14) for mortality range at an optimal dose of 0.5 mg/kg/injection at 1,4,7,11 day schedule.; type: functional, Mus musculus
P388 [24] = assay: Compound was evaluated in vivo for antitumor activity after intraperitoneal administration against P388 (1313) for total dose at an optimal dose of 0.2 mg/kg/injection; type: functional, Mus musculus
B16 [25] = assay: Compound was evaluated in vivo for antitumor activity against B16 melanoma 1 after injecting the compound intravenously for median tumor burden; type: functional, Mus musculus
P388 [26] = assay: Compound was evaluated in vivo for antitumor activity after intraperitoneal administration against P388/L-PAM(14) for % increase in life span at an optimal dose of 0.1 mg/kg/injection at 1,2,3,4 day schedule.; type: functional; settings: Mus musculus, P388, ip
M5076 = assay: Compound was evaluated in vivo for antitumor activity against M5076 after injecting the compound intravenously for total dose.; type: functional, Mus musculus
P388 [27] = assay: Compound was evaluated in vivo for antitumor activity after intraperitoneal administration against P388/L-PAM(14) for mortality range at an optimal dose of 0.5 mg/kg/injection at one day schedule.; type: functional, Mus musculus
B16 [28] = assay: Compound was evaluated in vivo for antitumor activity against […] B16 melanoma 1 after injecting the compound intravenously for optimal dose; type: functional, Mus musculus
[29] = Compound was evaluated in vivo for antitumor activity against colon adenocarcinoma 38 after injecting the compound intravenously for toxicity related death.; type: functional, Mus musculus
P388 [30] = assay: Compound was evaluated in vivo for antitumor activity after intraperitoneal administration against P388/L-PAM(14) for tumor free survivors at an optimal dose of 0.25 mg/kg/injection at 1,4,7,11 day schedule.; type: functional, Mus musculus
P388 [31] = assay: Compound was evaluated in vivo for antitumor activity after intraperitoneal administration against P388/L-PAM(14) for total dose at an optimal dose of 0.4 mg/kg/injection at 1,2,3,4 day schedule.; type: functional, Mus musculus

Question: For CN(C)CCCNc1ncnc2c1C(=O)C(N1CC1)=C(N1CC1)C2=O, which ILS at 0.2 mg/kg (P388 [1]) is on record?
Answer: The ILS at 0.2 mg/kg was 36%.

Question: What about the “Change in body weight” value (P388 [2]) of the same compound?
Answer: The value was 2.4 g mouse-1.

Question: And the “Change in body weight” value [3]?
Answer: The value was 0.6 g mouse-1.

Question: And the “Change in body weight” value (P388 [4])?
Answer: Its value is -0.5.

Question: And the Mortality (P388 [5])?
Answer: The Mortality was 27 days.

Question: What about the “Change in body weight” value (P388 [6]) of the same compound?
Answer: The value was 0 g mouse-1.

Question: And the ILS at 0.5 mg/kg (L1210 [7])?
Answer: The ILS at 0.5 mg/kg was 27%.

Question: What about the Optimal dose [8] of the same compound?
Answer: The Optimal dose was 0.4 mg/kg and 0.2 mg/kg.

Question: And the ILS at 1 mg/kg (P388 [9])?
Answer: Its ILS at 1 mg/kg is 70%.

Question: What about the Survivors (L1210 [10]) of the same compound?
Answer: The Survivors was 0.

Question: What about the Survivors (L1210 [11]) of the same compound?
Answer: The Survivors was 0.

Question: And the T/C (B16 [12])?
Answer: The T/C was 53%.

Question: And the Total dose [13]?
Answer: Its Total dose is 1.2 mg/kg and 0.6 mg/kg.

Question: What about the Optimal dose (P388 [14]) of the same compound?
Answer: Its Optimal dose is 0.75 mg/kg.

Question: What about the ILS at 0.125 mg/kg (L1210 [15]) of the same compound?
Answer: The ILS at 0.125 mg/kg was 18%.

Question: And the Total dose (P388 [16])?
Answer: The Total dose was 0.5 mg/kg.

Question: And the Tumor burden [17]?
Answer: The Tumor burden was 1265 mg.

Question: And the Survivors (L1210 [18])?
Answer: Its Survivors is 1.

Question: And the Total dose [19]?
Answer: Its Total dose is 1.2 mg/kg and 0.6 mg/kg.

Question: And the Optimal dose (P388 [20])?
Answer: The Optimal dose was 2 mg/kg.

Question: What about the Tumor burden [21] of the same compound?
Answer: Its Tumor burden is 895 mg.

Question: And the Total dose (P388 [22])?
Answer: The Total dose was 1 mg/kg.

Question: What about the Mortality (P388 [23]) of the same compound?
Answer: Its Mortality is 32 days.

Question: What about the Optimal dose (P388 [24]) of the same compound?
Answer: Its Optimal dose is 0.8 mg/kg.

Question: And the Tumor burden (B16 [25])?
Answer: The Tumor burden was 27.8.

Question: And the ILS at 0.1 mg/kg (P388 [26])?
Answer: Its ILS at 0.1 mg/kg is 0%.

Question: What about the Total dose (M5076) of the same compound?
Answer: The Total dose was 4 mg/kg.

Question: And the Mortality (P388 [27])?
Answer: Its Mortality is 22 days.

Question: What about the Optimal dose (B16 [28]) of the same compound?
Answer: Its Optimal dose is 0.2 mg/kg.

Question: And the Toxicity [29]?
Answer: Its Toxicity is 0.

Question: And the Survivors (P388 [30])?
Answer: The Survivors was 0.

Question: What about the Total dose (P388 [31]) of the same compound?
Answer: Its Total dose is 1.6 mg/kg.
